MDM2 E3 inh – MDM2-luciferase reporter signal enhancers, primary screen, MDM2 E3 ligase inhibitor project, cell-based, luminescence, 1536-well; cell-based MDM2 ubiquitination luciferase reporter, 2 h; 0 = plate control, 100 = twice control, blank-subtracted; signal enhancement, % at 5 µM; 210,000 tested, 0.11% active; AID 1230, 2008;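 active = signal enhancement of 30% or more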;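 also: luminescence tracks abundance of the self-degrading MDM2-luciferase fusion protein; higher signal means inhibition of MDM2 E3 ligase activity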
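Assay system: mammalian cells stably expressing self-ubiquitinating, self-degrading MDM2 E3–luciferase fusion. Quantity: 2000 cells in each well. Medium: DMEM culture medium. Compound dosing: single-point 5 µM. Timing: cell settling 4 h, compound treatment 2 h, both 37 °C. Technique: luciferase luminescence. Read-out basis: percent signal gain over controls, blank-subtracted. Benchmarks: plate controls and plate blanks.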
ROMK mod – ROMK potassium channel modulators, primary screen, cell-based, thallium flux, MLSMR library. ATP-sensitive inward rectifier potassium channel 1 (Homo sapiens), P48048. Tet-inducible ROMK, thallium flux fluorescence; actives lie on both sides. B-score at 10 µM. 130,000 tested, 2% active. AID 1918, 2009;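 active = signal ratio slope over the read window, or its plate-corrected B-score, at least 3 SD from the plate mean, either direction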;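 also: B-score of the F/F0 ratio slope over 7 to 12 s after thallium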
Calpain2 inh – inhibitors of pig calpain II, primary screen, biochemical, fluorogenic peptide substrate, 1536-well. purified calpain II, 30 min. inhibition, % at 16 µM. 220,000 tested, 0.37% active. AID 1236, 2008;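 active = inhibition above about 50%, limit read from the data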
Arbovirus inh – antivirals against arbovirus infection, primary screen, cell-based, full library, 10K replicate subset | arbovirus infection cell-based antiviral screen | inhibition, % at 10 µM | 200,000 tested, 0.37% active; in the data active = inhibition above about 30%
Cl transport mod – KCC2 cotransporter modulators, thallium flux, primary screen, cell-based, HEK293 KCC2, FluoZin-2 fluorescence, MLSMR | B-score of Tl+ flux slope (higher = more flux/activation; lower = inhibition) at 10 µM | 190,000 tested, 2.2% active | KCC2 cells, thallium flux FluoZin-2 fluorescence;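 active = thallium flux slope and its plate-corrected score both differing from the plate sample mean at a set confidence after two filtering rounds, in either direction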;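 also: slope of fluorescence scaled to starting intensity during 10 to 20 s after thallium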
PKD1 kinase inh – inhibitors of human PKD1 kinase, biochemical, fluorescence polarization; PKD1 kinase fluorescence polarization assay; inhibition, % (concentration not given with the values); 200,000 tested, 0.056% active; in the data active = inhibition above about 50%
Target sequence (Q15139 whole entry, looked up): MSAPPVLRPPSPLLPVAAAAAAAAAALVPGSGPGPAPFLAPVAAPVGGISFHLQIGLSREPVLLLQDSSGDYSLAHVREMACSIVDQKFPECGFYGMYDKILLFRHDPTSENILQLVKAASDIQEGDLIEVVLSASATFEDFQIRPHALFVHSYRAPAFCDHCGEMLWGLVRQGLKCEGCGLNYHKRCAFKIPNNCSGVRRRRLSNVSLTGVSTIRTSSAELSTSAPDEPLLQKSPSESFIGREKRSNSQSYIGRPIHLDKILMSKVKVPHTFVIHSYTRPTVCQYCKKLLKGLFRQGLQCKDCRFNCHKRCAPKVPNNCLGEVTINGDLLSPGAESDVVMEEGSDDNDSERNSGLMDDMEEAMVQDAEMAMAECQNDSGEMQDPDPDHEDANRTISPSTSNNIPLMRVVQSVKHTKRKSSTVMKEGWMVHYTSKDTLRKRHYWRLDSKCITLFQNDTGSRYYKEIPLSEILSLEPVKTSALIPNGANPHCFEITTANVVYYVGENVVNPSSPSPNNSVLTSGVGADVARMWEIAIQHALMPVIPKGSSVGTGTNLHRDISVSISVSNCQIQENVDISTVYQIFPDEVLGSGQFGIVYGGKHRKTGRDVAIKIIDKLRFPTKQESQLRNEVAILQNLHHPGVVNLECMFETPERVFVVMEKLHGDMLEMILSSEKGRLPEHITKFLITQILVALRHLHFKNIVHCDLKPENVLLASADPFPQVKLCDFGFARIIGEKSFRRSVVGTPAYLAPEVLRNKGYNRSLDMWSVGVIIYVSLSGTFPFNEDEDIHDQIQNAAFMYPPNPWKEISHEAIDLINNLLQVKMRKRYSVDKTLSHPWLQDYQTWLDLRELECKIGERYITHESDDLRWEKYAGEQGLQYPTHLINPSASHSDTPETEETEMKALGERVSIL
ROMK hit retest – ROMK channel modulator hit retest, confirmation, cell-based, thallium flux, duplicate, resupplied hits. shares compounds with ROMK mod. fluorescence ratio; stronger effect = lower value. normalized thallium flux (F/F0 slope) at 10 µM. 3,000 tested, 54% active. AID 1917, 2009;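 active = Flux at 10 µM at least 3 SD below or above vehicle control mean in one or both replicates; inconclusive = no clear call, values can overlap the other calls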
Numbers stand for hits; 0 = inactive; ? = inconclusive; - = not tested or not shown. Shown are actives, neighbours in structure and some others; about 3.7% of the full set was active somewhere.

SMILES | MDM2 E3 inh | ROMK mod | Calpain2 inh | Arbovirus inh | Cl transport mod | PKD1 kinase inh | ROMK hit retest
O=c1[nH]c(Nc2ccccc2)cc2ccccc12 | 0 | -3.27 | 0 | 0 | - | 0 | 0.0645
Cc1c([N+](=O)[O-])c([N+](=O)[O-])nn1CC(=O)N1CCOCC1 | 0 | 0 | 0 | 0 | 0 | 0 | -
CCN(CC)C(=O)Oc1ccc(Cl)c2cccnc12 | 0 | 0 | 0 | 0 | 0 | 0 | -
O=C(CO/N=C/c1c(Cl)cccc1Cl)NNC(=O)c1cccc(Cl)c1 | 0 | 0 | 0 | - | 0 | - | -
O=C(Nc1cccc(-c2cn3cccnc3n2)c1)c1ccco1 | 0 | - | 0 | 0 | 0 | 0 | -
Cc1ccc(Nc2nc(N)c(C#N)c(CC#N)c2C#N)cc1 | 0 | 0 | 0 | 0 | 0 | 0 | -
COc1ccc(C(=O)OC(C)C(=O)Nc2cc(C(F)(F)F)ccc2Cl)c(OC)c1OC (stereo unspecified) | 0 | - | 0 | 0 | 0 | 0 | -
Cc1cccc(N2C(=O)CC(N3CCN(Cc4ccc(Cl)cc4)CC3)C2=O)c1 (stereo unspecified) | - | 0 | 0 | 0 | 0 | 0 | ?
Cc1ccc(Cl)c2c1=NC(=O)C=2c1[nH]c(=S)[nH]c1O | 0 | -2.4 | 0 | 0 | 0 | 0 | 0.054
CC(=O)Oc1ccc(-c2ccc(C(=O)Nc3cccc(S(=O)(=O)N4CCOCC4)c3)cc2)cc1 | 0 | 0 | 0 | 0 | 0 | 0 | -
CCCCOc1ccc2c(c1)/C(=C(\C(Cl)=C(Cl)Cl)[N+](=O)[O-])N2 | 0 | -5.56 | 0 | 0 | 0 | 0 | 0.0541
COc1ccccc1-n1c(-c2cc(-c3ccc(F)cc3)n[nH]2)n[nH]c1=S | 0 | 0 | 0 | 0 | 0 | 0 | -
C/C(=N/NC(=O)C1CCN(S(=O)(=O)c2ccc(C)cc2)CC1)c1cccc([N+](=O)[O-])c1 | 0 | -2.5 | 0 | 0 | 0 | 0 | 0
CCOc1ccc(N2C(=O)CC(N3CCN(C4CCc5ccccc5C4)CC3)C2=O)cc1 (stereo unspecified) | 0 | -2.13 | 0 | 0 | - | 0 | 0.0643
CCCOc1cc(N(CC)CC)ccc1/C=C(/C#N)c1nc2ccc(C)cc2[nH]1 | 0 | -4.2 | 0 | 0 | 0 | 0 | 0.039
CCOc1ccc(-c2[nH]ncc2-c2ccc(OC)c(OC)c2)c(O)c1 | 0 | 3.7 | 0 | 0 | 0 | 0 | 0.099
O=C1CC(=O)C(n2cncn2)C(c2ccc(Cl)cc2)C1 (stereo unspecified) | 0 | - | 0 | 0 | 0 | 0 | 0
CCC(=O)Oc1ccc(-c2cnc3ccccc3n2)cc1 | 0 | - | 0 | 0 | 0 | 0 | -
CC(C)c1ccccc1NC(=O)c1cnccn1 | 0 | - | 0 | 0 | - | 0 | -
Cc1ccc(C(=O)N2CCN(c3cnn(C)c(=O)c3Cl)CC2)cc1 | 0 | 0 | 0 | 0 | 0 | 0 | -
Cc1nc(N)nc(COc2ccccc2)n1 | 0 | - | 0 | - | 0 | - | -
CCOc1cc(/C=C\[N+](=O)[O-])ccc1OCC(=O)N1CCOCC1 | 0 | -5.62 | 0 | 0 | 0 | 0 | 0.0565
COc1ccc(OC)c2c(C)cc(N3CCN(C(=O)c4ccc(C)cc4)CC3)nc12 | 0 | -8.5 | 0 | 0 | 0 | 0 | 0
Cc1cc(Br)ccc1OCC(=O)NNC(=O)Cc1ccccc1 | 0 | 0 | 0 | 0 | 0 | 0 | -
CSc1ccc(Cl)c(C(=O)NCCOc2ccccc2)c1 | 0 | 0 | 0 | 0 | 0 | 0 | -
SMILES | MDM2 E3 inh | ROMK mod | Calpain2 inh | Arbovirus inh | Cl transport mod | PKD1 kinase inh | ROMK hit retest
O=C(Nc1ccccc1Cl)c1csc(-c2cccnc2)n1 | 0 | 5.18 | 0 | - | 0 | - | 0.101
N=c1c2c(-c3ccccc3)c(-c3ccccc3)oc2ncn1CCCN1CCOCC1 | 0 | -3.79 | 0 | 0 | 0 | 0 | 0
COc1cc(SSc2cc(OC)cc([N+](=O)[O-])c2N)c(N)c([N+](=O)[O-])c1 | 0 | 0 | 0 | - | 0 | - | -
Cc1c(CCOC(=O)C23CC4CC(CC(C)(C4)C2)C3)sc[n+]1CC(=O)c1ccccc1 | 0 | -5.88 | 0 | 0 | 0 | 0 | 0.0599
CSc1cccc(NC(=S)NCCCN2CCN(c3ccc(F)cc3)CC2)c1 | 0 | -2.7 | 0 | 0 | 0 | 0 | 0.0526
Cn1cc(/C=C(\C#N)C(=O)Nc2ncc(Cc3cccc(Cl)c3)s2)c2ccccc21 | 0 | -2.4 | 0 | 0 | 0 | 0 | 0.059
COc1ccc(N2C(=O)C3CCCCC3C2=O)cc1NC(=O)c1ccccc1 (stereo unspecified) | 0 | 0 | 0 | 0 | 0 | 0 | -
CCCNC(=O)Nc1ccsc1C(=O)OC | 0 | 0 | 0 | 0 | 0 | 0 | -
CC1=C(C(=O)OCc2ccccc2)C(/C=C/c2ccccc2)N2C(=O)CCSC2=N1 (stereo unspecified) | 0 | -4.9 | 0 | 0 | 0 | 0 | 0
Cc1nn(-c2ccc(Cl)cc2)c2sc(C(=O)N3CCN(C(=O)c4ccco4)CC3)cc12 | - | - | - | 0 | - | - | -
Cc1ccc(C)c(N2CCN(C(=O)c3csc4ccccc34)CC2)c1 | 0 | - | 0 | 0 | 0 | 0 | -
S=c1[nH]nc([C@@H]2C[C@H]2c2ccccc2)n1-c1ccccc1Cl | 0 | - | 0 | - | 0 | - | -
COC(=O)[C@@H]1C[C@@]2(O)[C@@H](O)[C@@H](O)[C@@H](O)C[C@H]2N1Cc1ccc(C(F)(F)F)cc1 | 0 | - | 0 | - | 0 | - | 0
Cc1ccccc1CNc1ccc(C(CC(N)=O)NC(=O)c2ccccc2)cc1[N+](=O)[O-] (stereo unspecified) | 0 | - | 0 | - | 0 | - | -
CCOc1ccc2nnc(-c3ccc(Br)cc3)n2n1 | 0 | 0 | 0 | 0 | 0 | 0 | -
NCCc1c(-c2ccccc2)n(-c2ccccc2)c2ccccc12 | 0 | -3.39 | 0 | 0 | 0 | 0 | 0.061
COc1cc(/C=C(\C#N)c2nc3ccc(C)cc3[nH]2)c([N+](=O)[O-])cc1OC | 0 | 0 | 0 | 0 | - | 0 | -
S=c1[nH]c(-c2ccccc2)cn1/N=C/c1ccncc1 | 0 | 0 | 0 | - | 0 | - | -
COc1ccc(Nc2nc3ccccc3c(=O)s2)c(OC)c1 | 0 | 0 | 0 | 0 | 0 | 0 | -
O=C(NCc1nnc(SCc2ccc(F)cc2)n1-c1ccccc1)C12CC3CC(CC(C3)C1)C2 | 0 | -2.5 | 0 | 0 | 0 | 0 | 0.056
O=c1c2ccc(Cl)cc2nc(-c2cccc(C(F)(F)F)c2)n1O | 0 | 0 | 0 | 0 | - | 0 | -
COC(=O)CC1C(=O)NCCN1C(=O)CSc1nc2ccc([N+](=O)[O-])cc2s1 (stereo unspecified) | 0 | 0 | 0 | 0 | 0 | 0 | -
CCn1c(-c2ccccc2O)n[nH]c1=S | 0 | - | 0 | 0 | 0 | 0 | -
CC(=O)c1ccc(Nc2cc(C)nc3c(C)cccc23)cc1 | 0 | 4.2 | 0 | 0 | 0 | 0 | 0
S=C(c1ccc(-c2ccc(Br)cc2)o1)N1CCOCC1 | 0 | 2.4 | 0 | - | 0 | - | 0
